Source: ChEMBL document CHEMBL1132324, “Structure-activity relationships in 1,4-benzodioxan-related compounds. 6. Role of the dioxane unit on selectivity for alpha(1)-adrenoreceptor subtypes” (J Med Chem, 1999)

Assays:
[1] = biological target: Adrenergic receptor alpha-2 (Rattus norvegicus) (UniProt P22086+P19328+P22909); test: The binding affinity was evaluated on alpha-2 adrenergic receptor expressed in rat cortex by using [3H]rauwolscine as radioligand.
Method in brief: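 Male Sprague-Dawley rat cerebral cortex membranes, washed in Tris-HCl pH 7.4 and held in buffer with 10 μM pargiline and 0.1% ascorbic acid. Incubated 30 min at 25 °C with 0.5-1.5 nM [3H]rauwolscine; nonspecific binding with 10 μM phentolamine. Filtration, scintillation counting. Ki from Cheng-Prusoff; 2-3 experiments in triplicate.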

[2] = biological target: T1, Alpha-1D adrenergic receptor (Homo sapiens) (UniProt P25100); test: The binding affinity was evaluated on cloned human alpha-1D adrenergic receptor expressed in chinese hamster ovary(CHO) cells by using [3H]prazosin as radioligand.; format: cell-based
T1 sequence (whole entry): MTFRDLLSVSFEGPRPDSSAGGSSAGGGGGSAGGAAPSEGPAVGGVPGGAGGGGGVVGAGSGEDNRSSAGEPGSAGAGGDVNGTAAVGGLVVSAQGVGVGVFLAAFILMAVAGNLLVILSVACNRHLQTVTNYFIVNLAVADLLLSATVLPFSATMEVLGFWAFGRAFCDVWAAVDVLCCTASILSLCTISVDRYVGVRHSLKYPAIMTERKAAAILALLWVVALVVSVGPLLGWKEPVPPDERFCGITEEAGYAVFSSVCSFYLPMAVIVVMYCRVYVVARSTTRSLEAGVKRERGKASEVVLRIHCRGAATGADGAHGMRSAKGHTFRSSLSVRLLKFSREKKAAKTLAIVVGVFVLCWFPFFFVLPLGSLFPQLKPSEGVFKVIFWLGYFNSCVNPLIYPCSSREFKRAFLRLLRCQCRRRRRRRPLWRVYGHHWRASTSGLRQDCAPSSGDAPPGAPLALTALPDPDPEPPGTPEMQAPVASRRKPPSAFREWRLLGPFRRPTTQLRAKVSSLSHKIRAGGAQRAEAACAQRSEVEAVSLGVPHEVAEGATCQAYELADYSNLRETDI
Method in brief: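 Membranes (30 μg protein) from CHO cells stably expressing each human α1 subtype, in 50 mM Tris-HCl pH 7.4. Incubated with 0.1–0.4 nM [3H]prazosin for 30 min at 25 °C, competitor 1 pM–10 μM. Nonspecific binding with 10 μM phentolamine. Ki by Cheng-Prusoff. 2–3 experiments in triplicate.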

[3] = biological target: T2, Alpha-1A adrenergic receptor (Rattus norvegicus) (UniProt P43140); test: Antagonist affinity was expressed as apparent pKb at alpha-1 adrenoceptors on isolated rat prostatic vas deferens (Alpha-1A adrenergic receptor).; format: functional, tissue-based
T2 sequence (whole entry): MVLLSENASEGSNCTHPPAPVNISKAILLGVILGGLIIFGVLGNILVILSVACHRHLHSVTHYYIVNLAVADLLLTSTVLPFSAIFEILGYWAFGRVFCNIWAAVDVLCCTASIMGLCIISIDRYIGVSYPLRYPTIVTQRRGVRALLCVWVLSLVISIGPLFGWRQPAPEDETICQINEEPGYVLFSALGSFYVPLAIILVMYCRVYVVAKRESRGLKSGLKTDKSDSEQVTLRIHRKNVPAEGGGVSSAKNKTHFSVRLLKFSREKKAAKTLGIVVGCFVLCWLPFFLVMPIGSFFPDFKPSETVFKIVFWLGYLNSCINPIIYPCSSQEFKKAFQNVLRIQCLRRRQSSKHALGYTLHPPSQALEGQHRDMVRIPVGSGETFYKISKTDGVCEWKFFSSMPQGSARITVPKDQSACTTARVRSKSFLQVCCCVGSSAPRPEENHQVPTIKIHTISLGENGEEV
Method in brief: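 Rat prostatic vas deferens in Tyrode with 0.1 μM cocaine. Equilibrated 60 min, primed twice with 10 μM noradrenaline, then a control cumulative (–)-noradrenaline curve recorded isometrically. Antagonist equilibrated 30 min before a repeat curve. Apparent pKb = log(DR−1) − log[B], with DR as the ratio of agonist EC50 with/without antagonist. 2–3 antagonist concentrations, each tested four times.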

pKi [1]: < 6
pKi [2]: 7.93
pKb [3]: 7.88
Structure (SMILES): COc1cccc(OC)c1OCCNCC1C(=O)c2ccccc2OC1c1ccccc1 (stereo not drawn)
